In article PMC2697266 (Nature, 2009):

Tests used:
[1] = test system: H3K27ac on Hoxa9; experiment: ChIP, Hoxa9-associated H3 acetylation; type: cell-based, murine; conditions: marrow progenitors 15 days after transduction, NJL-transduced cells
Outline: (§1)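 Mouse Lin- marrow cells were cytokine-stimulated, retrovirally transduced, selected with 1μg/mL puromycin and kept in SCF-only medium. ChIP used 1∼2 million cells for histone marks and 2∼3 million for other factors (p300 antibody 10μg). Equal nonspecific IgG served as antibody control and Chr8Int as negative locus. Triplicate SYBR qPCR gave % of input and fold over IgG.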

[2] = test system: p300 on Hoxa9; experiment: ChIP, p300 recruitment on Hoxa9; type: cell-based, murine; conditions: 15 days after transduction; qualitative
Outline: as §1

[3] = test system: Ezh2 or Suz12, H3K27me3 at Hox-A clusters; experiment: ChIP, polycomb factors and H3K27me3 at Hox-A cluster; type: cell-based, murine; conditions: NJL-infected progenitors, qualitative
Outline: as §1

[4] = test system: WDR5, RBBP5, and MLL2 on Hoxa9; experiment: ChIP, WDR5, RBBP5 and MLL2 on Hoxa9; type: cell-based, murine; conditions: marrow progenitors 15 days after transduction; qualitative
Outline: as §1

[5] = test system: H3K4me3 or H3; experiment: CoIP in transiently transfected 293 cells; type: binding; conditions: qualitative
Outline: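 Nuclei underwent limited micrococcal nuclease digestion to release mainly mononucleosomes, and insoluble material was removed by centrifugation. Supernatant was incubated with FLAG- or HA-agarose, or with magnetic beads coupled to anti-H3K4me3 or control antibodies. After extensive washing, precipitated proteins were analysed by immunoblot.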

[6] = test system: mice transplanted with transduced bone marrow progenitors; experiment: Murine bone marrow transplantation leukemogenic assay; type: in vivo; conditions: 12 mice
Outline: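 Lin- marrow from femur and tibia (balb/C or b/6) was prestimulated 2-3 days with SCF, 5ng/mL FLT3 ligand, IL3 and IL6. Cells were infected with MSCV retrovirus encoding 3xFLAG fusion or empty vector. 100,000 cells were injected via tail vein into sublethally irradiated syngeneic mice, 12 per group, and leukemia kinetics were followed.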

B1: NJL: NUP98 amino acids 1-514 fused to amino acids 1489-1690 of JARID1A transcript variant 1 (protein)
chain: MFNKSFGTPFGGGTGGFGTTSTFGQNTGFGTTSGGAFGTSAFGSSNNTGGLFGNSQTKPGGLFGTSSFSQPATSTSTGFGFGTSTGTANTLFGTASTGTSLFSSQNNAFAQNKPTGFGNFGTSTSSGGLFGTTNTTSNPFGSTSGSLFGPSSFTAAPTGTTIKFNPPTGTDTMVKAGVSTNISTKHQCITAMKEYESKSLEELRLEDYQANRKGPQNQVGAGTTTGLFGSSPATSSATGLFSSSTTNSGFAYGQNKTAFGTSTTGFGTNPGGLFGQQNQQTTSLFSKPFGQATTTQNTGFSFGNTSTIGQPSTNTMGLFGVTQASQPGGLFGTATNTSTGTAFGTGTGLFGQTNTGFGAVGSTLFGNNKLTTFGSSTTSAPSFGTTSGGLFGNKPTLTLGTNTNTSNFGFGTNTSGNSIFGSKPAPGTLGTGLGAGFGTALGAGQASLFGNNQPKIGGPLGTGAFGAPGFNTTTATLGFGAPQAPVALTDPNASAAQQAVLQQHINSLTYSPFGMEEKPLKVKGKDSSEKKRKRKLEKVEQLFGEGKQKSKELKKMDKPRKKKLKLGADKSKELNKLAKKLAKEEERKKKKEKAAAAKVELVKESTEKKREKKVLDIPSKYDWSGAEESDDENAVCAAQNCQRPCKDKVDWVQCDGGCDEWFHQVCVGVSPEMAENEDYICINCAKKQGPVSPGPAPPPSFIMSYKLPMEDLKETS
modifications: left off: 3xFLAG, N-terminal, kept
[1]
  elevation of H3K27ac on Hoxa9: > 2,000 fold
[2]
  p300 recruitment on Hoxa9: recruitment of p300
[3]
  restriction of polycomb factors (Ezh2 or Suz12): restricted within Hoxa11-a13
[4]
  WDR5, RBBP5, and MLL2 on Hoxa9: high levels
[5]
  association with H3K4me3 or H3: associated with H3K4me3 or H3
[6]
  average time to death of AML: 69 days
